For assay [1], the target named is T1, cGMP-specific 3',5'-cyclic phosphodiesterase (Homo sapiens, UniProt O76074). The assay can be described thus: Inhibition of Phosphodiesterase 5.
The target of assay [2] is T2, Phosphodiesterase 4 (Homo sapiens, UniProt P27815+Q08499+Q07343+Q08493). Put plainly: Inhibition of Phosphodiesterase 4. It counts as protein assay.
The target of assay [3] is T2, Phosphodiesterase 4. Put plainly: Inhibition of phosphodiesterase 4 at 1 uM cAMP. Format: protein assay. The procedure, abridged: (§1)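 Enzyme activity was measured at 1 μM substrate, and the drug concentration giving 50% inhibition was taken as the IC50. IC50 was calculated by linear regression (r = 0.95) as the mean of three determinations, with experimental error about 15%. Values above 200 μM were reported as ns.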

The target of assay [4] is T3, Phosphodiesterase 3 (Homo sapiens, UniProt Q14432+Q13370). Put plainly: Inhibition of phosphodiesterase 3 at 1 uM cAMP. Format: protein assay. In short, it runs like this: as §1
The target of assay [5] is T1, cGMP-specific 3',5'-cyclic phosphodiesterase. Put plainly: Inhibition of phosphodiesterase 5. In short, it runs like this:
as §1

The target of another assay is Phosphodiesterase 1 (Homo sapiens, UniProt P54750+Q01064+Q14123). The assay can be described thus: Inhibition of phosphodiesterase 1. It counts as protein assay. In short, it runs like this: as §1
The next assay deals with Adenosine A2 receptor (Homo sapiens, UniProt P29275+P29274). The assay can be described thus: Displacement of [3H]NECA from Adenosine A2 receptor. Format: protein assay. A general note: Loss of bound radioactivity is the signal in a displacement assay; it reports binding, not function.
Assay [6] addresses GABA-A receptor; anion channel. Put plainly: Displacement of [3H]diazepam from rat brain GABA-A benzodiazepine receptor.
Assay [7] has as its target T3, Phosphodiesterase 3. Put plainly: Inhibitory concentration against Phosphodiesterase 3 was tested by linear regression. Format: protein assay. In short, it runs like this: as §1
Another assay has as its target T4, Adenosine receptor A1 (Homo sapiens, UniProt P30542).
T4 sequence (P30542 whole entry): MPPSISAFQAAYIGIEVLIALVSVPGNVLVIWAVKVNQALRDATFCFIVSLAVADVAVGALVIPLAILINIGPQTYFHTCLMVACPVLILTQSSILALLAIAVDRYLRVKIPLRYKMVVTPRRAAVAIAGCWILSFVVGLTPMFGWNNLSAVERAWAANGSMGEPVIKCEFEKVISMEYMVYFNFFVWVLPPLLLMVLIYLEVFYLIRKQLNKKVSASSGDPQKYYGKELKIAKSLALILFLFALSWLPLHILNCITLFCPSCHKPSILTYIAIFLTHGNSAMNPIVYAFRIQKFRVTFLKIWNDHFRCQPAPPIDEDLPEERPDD
The assay can be described thus: Displacement of [3H]CHA from Adenosine A1 receptor.

Some results are limits rather than exact numbers.

As usually defined, the Ki is the equilibrium dissociation constant of an inhibitor or competing ligand from its target. For orientation: IC50 means the concentration that inhibits the measured activity by half. The low end stands for higher potency, the high end for lower potency.

In the case of `CCCCCC[C@@H]([C@@H](C)O)n1cnc2c(N)ncnc21` [EHNA], the Ki (in assay [1]; on Phosphodiesterase 4 [2]) was more than 200 µM each time.

`Nc1ncnc2c1ncn2Cc1ccccc1` [9-BENZYL-9H-ADENINE]: the results for the concentration for half-maximal inhibition (IC50) against Phosphodiesterase 4 [3] and against Phosphodiesterase 3 [4] were 160 µM and more than 200 µM, respectively.

For `Nc1nc(C(F)(F)F)nc2c1ncn2Cc1ccccc1`, the IC50 against Phosphodiesterase 4 [3] is 1.8 µM; on Phosphodiesterase 3 [4], 101 µM.

Take `CNc1ncnc2c1nc(C)n2Cc1ccccc1F.CS(=O)(=O)O`: the IC50 against Phosphodiesterase 4 [3] was 54 µM; at Phosphodiesterase 3 [4], more than 200 µM.

For `CN(C)c1nc(C(F)(F)F)nc2c1ncn2Cc1ccccc1`, the 50% inhibitory concentration (IC50) was determined as 11 µM against Phosphodiesterase 4 [3] and 61 µM against Phosphodiesterase 3 [4].

As for `CNc1nc(C(F)(F)F)nc2c1ncn2CCc1ccccc1`, the half-inhibitory concentration (IC50) was 0.75 µM against Phosphodiesterase 4 [3] and more than 200 µM against Phosphodiesterase 3 [4].

Turning to `CNc1nc(C(F)(F)F)nc2c1ncn2Cc1ccccc1F`, the IC50 in [5] came out at 5 µM; against Phosphodiesterase 4 [3], 0.04 µM; on Phosphodiesterase 1 it was 40 µM; at Phosphodiesterase 3 [4] it was 380 µM.

With `CCCCNc1ncnc2c1ncn2Cc1ccccc1F.Cl`, the 50% inhibitory concentration (IC50) on Phosphodiesterase 4 [3] was 53 µM; on Phosphodiesterase 3 [4], more than 200 µM.

Consider `Cl.Fc1ccccc1Cn1cnc2c(N3CCCCC3)ncnc21`, for which the half-maximal inhibitory concentration (IC50) against Phosphodiesterase 4 [3] is 121 µM; at Phosphodiesterase 3 [4] it was more than 200 µM.

Consider `CNc1ncnc2c1ncn2Cc1ccccc1.CS(=O)(=O)O`, for which the IC50 was 4.6 µM at Phosphodiesterase 4 [3] and 339 µM on Phosphodiesterase 3 [4].

Turning to `CNc1ncnc2c1ncn2Cc1ccccc1F.CS(=O)(=O)O`, the IC50 on Adenosine A2 receptor was more than 100 µM; in assay [6] it was 13 µM; on Phosphodiesterase 4 [3], 3 µM; at Phosphodiesterase 3 [7], 121 µM; at Adenosine receptor A1, more than 100 µM. The Ki amounted to 6.5 µM in assay [1] and 2 µM on Phosphodiesterase 4 [2].

For the compound `CNc1nc(-c2ccccc2)nc2c1ncn2Cc1ccccc1F.CS(=O)(=O)O`, the values for the IC50 against Phosphodiesterase 4 [3] and on Phosphodiesterase 3 [4] were 0.5 µM and more than 200 µM, respectively.

For the compound `CNc1nc(C)nc2c1ncn2Cc1ccccc1F.CS(=O)(=O)O`, the IC50 was 0.2 µM on Phosphodiesterase 4 [3] and 250 µM against Phosphodiesterase 3 [4].

As to `CNc1nc(C(F)(F)F)nc2c1ncn2C`, the IC50 at Phosphodiesterase 4 [3] worked out at 11 µM; at Phosphodiesterase 3 [4], 331 µM.
